Screens as filed in PubChem.
Rows were chosen to be rich in hits. Some 2.6% of all compounds tested hit in one or more screens of this group.
rRNA inh HTS = selective bacterial rRNA inhibition in E. coli; actives 1.6% (n = 350,000); E. coli WT GFP vs humanized-ribosome RFP mutants, fluorescence, 24 h; hits give low values; DMSO median 0, no signal -100; GFP signal change (wild-type ribosome), % (concentration not given with the values); AID 720706;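 active = significant combined selectivity score with lowered wild-type GFP, culture density cut under 30%, mutant RFP and density less affected; inactive = any of these conditions unmet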
dFosB act-1 = enhances mouse delta FosB homodimer DNA binding | P13346 | purified delta FosB, TAMRA-CDK5 oligo fluorescence polarization; percent of positive-control signal above neutral wells | activation, % at 25 µM | actives 0.99% (n = 340,000) | AID 493131;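 active = mean activation above about 17%, with every replicate also reaching it, limit read from the data, passing the limit was not always enough; inconclusive = only one of the two conditions met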
Target sequence (P13346 whole entry, looked up): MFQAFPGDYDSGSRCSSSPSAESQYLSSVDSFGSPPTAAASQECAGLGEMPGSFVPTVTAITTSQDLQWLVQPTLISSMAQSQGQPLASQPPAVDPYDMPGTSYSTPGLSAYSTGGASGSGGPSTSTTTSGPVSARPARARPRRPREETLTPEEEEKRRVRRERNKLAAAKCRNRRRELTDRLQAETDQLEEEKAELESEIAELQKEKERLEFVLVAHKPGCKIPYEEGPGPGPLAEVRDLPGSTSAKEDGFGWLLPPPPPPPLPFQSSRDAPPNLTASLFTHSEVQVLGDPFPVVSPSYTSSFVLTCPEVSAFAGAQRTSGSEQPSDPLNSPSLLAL
SR-BI DiI-HDL act = activators of SR-BI mediated HDL lipid uptake | activation, % at 12.5 µM | CHO ldlA[mSR-BI] cells, DiI-HDL uptake fluorescence, 3 h; 100 = double the neutral-control signal | actives 0.096% (n = 320,000);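 active = mean replicate activation of at least 60% and every replicate at or above 60%; inconclusive = mean or all-replicate condition met, but not both; inactive = mean below 60% and not all replicates reaching 60%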;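 also: 0% = median plate neutral-control signal and 100% = twice that signal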
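System: CHO ldlA[mSR-BI] cells / Medium: HEPES-buffered (25 mM, pH 7.4) F12 plus 0.5% BSA / Probe or stimulus: labelled HDL, 10 µg/mL / Doses: single compound concentration, delivered by pin transfer / Schedule: 3 h, 37 °C / Measured by: DiI fluorescence, bottom read / Measure: cell-associated DiI fluorescence as measure of HDL uptake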
XiGFP reactiv = reactivates the inactive X chromosome in mouse fibroblasts; XiGFP mouse fibroblasts, % GFP-positive cells imaging, 3 d; cells co-treated with 5-aza-dC sensitizer; scaled so ellipticine positive control = 100%; activation, % at 7.58 µM; actives 0.055% (n = 360,000); AID 743238;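 active = mean normalized replicate activation at least 10% and every replicate at or above 10%; inconclusive = only one of the two criteria met; inactive = mean below 10% and not all replicates reach 10%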;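 also: 0% = median of on-plate neutral control wells and 100% = ellipticine 6 µM median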
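Material: XiGFP fibroblasts, SV40-immortalized; Buffer or medium: DMEM containing 5-aza-dC; Compound dosing: single point; Times: 3 days compound exposure.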
SR-BI HDL uptake = inhibitors of mouse SR-BI mediated HDL lipid uptake; Q61009; ldlA[mSR-BI] CHO cells, DiI-HDL uptake fluorescence, 3 h; inhibition, % at 12.5 µM; actives 0.96% (n = 320,000); AID 488896;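 active = mean replicate inhibition of at least 70% and a set share of replicates each scoring 70 or more; inconclusive = meets just one of the two criteria; inactive = fails both criteria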;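 also: 0% = median of neutral control wells and 100% = median of positive control wells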
PvdQ inh = P. aeruginosa PvdQ acylase inhibition. purified PvdQ acylase, fluorescence plate reader. inhibition, % at 10 µM. actives 0.063% (n = 340,000); in the data active = inhibition above about 30%, passing the limit was not always enough; inconclusive = no clear call, values can overlap the other calls;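 also: 0% = vehicle neutral wells and 100% = reference inhibitor wells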
dFosB act-2 = delta FosB (mouse) homodimer activation; shares compounds with dFosB act-1; purified delta FosB, TAMRA-CDK5 oligo fluorescence polarization; normalised: neutral wells 0, positive control 100; activation, % at 24.9 µM; 2,400 tested, under 10 active; AID 588690;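 active = highest replicate activation at or above 34% and every replicate reaching that threshold; inconclusive = meets only one of the two criteria; inactive = meets neither criterion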;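 also: higher polarization means more probe DNA bound by delta FosB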
* marks the source's active call; other numbers are inactive results; ? = inconclusive; nt = no result shown.

SMILES	rRNA inh HTS	dFosB act-1	SR-BI DiI-HDL act	XiGFP reactiv	SR-BI HDL uptake	PvdQ inh	dFosB act-2
Cc1noc(C)c1NC(=O)N(C)C[C@H]1Oc2ccc(NS(=O)(=O)c3ccccc3)cc2CC(=O)N([C@H](C)CO)C[C@H]1C	5	nt	nt	2	nt	nt	nt
Cc1cc(NC(=O)CCC(=O)N(c2ccc(F)cc2)C2(C(=O)NC3CCCCC3)CCCC2)no1	nt	-20	-8	nt	8	0	nt
CCn1c(SCC(=O)Nc2cccc(NC(C)=O)c2)nc2c([nH]c3ccccc32)c1=O	11	9	-2	0	2	10	nt
COc1ccc(C(=O)Nn2c(SCC(=O)N3CCC(C)CC3)nc3ccccc3c2=O)cc1	nt	29*	17	nt	-17	-16	3
O=C(CSc1ccc(-c2nc3ccccc3[nH]2)cn1)Nc1ccc2c(c1)OCCO2	nt	40*	-6	nt	6	-1	6
CCOc1ccc(CCNC(=O)c2ccc(CS(=O)Cc3ccc(Cl)cc3)o2)cc1 (stereo not given)	-6	-13	-32	0	32	-4	nt
Fc1cccc(CN2CCCCCCC2)c1	nt	-3	-14	nt	14	-11	nt
COc1cc(OC)c(NC(=O)c2sc3ncn(CC(=O)N4CCN(c5ccccn5)CC4)c(=O)c3c2C)cc1Cl	-3	24*	-58	0	58	-16	0
Cc1cc(C(=O)N/N=C\c2ccc(COc3ccc([N+](=O)[O-])cc3)o2)ccc1[N+](=O)[O-]	nt	36*	-76	nt	76*	-9	2
O=C(COC(=O)/C=C/c1cccc(Br)c1)NCc1ccco1	-8	-3	-6	0	6	15	nt
O=C(Nc1ccc(Br)cc1)c1cc(-c2ccc3c(c2)OCO3)on1	8	25*	nt	0	nt	3	0
CCOc1ccc(S(=O)(=O)NCCC(=O)NC2CCN(Cc3ccccc3)CC2)cc1	4	-2	-3	0	3	12	nt
Cc1cccc(NC(=S)N/N=C/c2cccc([N+](=O)[O-])c2)c1	nt	9	-10	nt	10	-4	nt
O=C(N/N=C/c1ccccc1Br)c1ccc(CSc2cccc3cccnc23)cc1	nt	28*	-60	nt	60	-15	6
O=C(Nc1ccc(-c2nc3cccnc3s2)cc1)c1ccc(Br)o1	1	35*	-55	0	55	5	-7
CCOc1ccc(Oc2ccc(NC(=O)[C@@H](NC(N)=O)[C@@H](C)CC)cc2)cc1	11	31*	1	0	-1	2	1
O=c1[nH]c2cc3c(cc2cc1C(c1nnnn1Cc1ccccc1)N1CCCCCC1)OCCO3 (stereo not given)	nt	28*	-4	nt	4	-12	8
CSc1ccc(-c2sc(Nc3ccccc3)n[n+]2-c2ccc(F)cc2)cc1	nt	23*	7	nt	-7	3	6
CC(=O)Nc1ccc(Nc2cc(C)nc3c(-c4ccc(Cl)cc4)cnn23)cc1	nt	18*	-12	0	12	-14	-7
OC1CCNC(=S)N1c1ccccc1 (stereo not given)	5	14	26	0	-26	-2	nt
O=C1c2cccc3cccc(c23)C(=O)N1c1ccc2ncccc2c1	nt	36*	-21	nt	21	2	-1
O=C(C1CCOCC1)N1CC(=O)N2[C@H](CO)[C@@H](c3ccc(C#Cc4cccc(F)c4)cc3)[C@@H]2C1	5	nt	nt	0	nt	nt	nt
COc1ccc(C(CC(=O)N2CCCC2)c2ccc(F)cc2)cc1 (stereo not given)	10	-3	-4	0	4	-10	nt
O=C(NCCCCc1ccccc1)c1cccc(NC(=O)c2ccccc2)c1	-5	-12	-37	0	37	-16	nt
OCCNc1nc(-c2ccccc2)nc2ccccc12	-9	-7	-16	0	16	-9	nt
SMILES	rRNA inh HTS	dFosB act-1	SR-BI DiI-HDL act	XiGFP reactiv	SR-BI HDL uptake	PvdQ inh	dFosB act-2
Cc1cc(NC(=O)COC(=O)CCNS(=O)(=O)c2c(Cl)cccc2Cl)no1	-9	-2	11	0	-11	-16	nt
Cc1ccc(CCNC(=O)Cn2ncc3c([nH]c4ccccc43)c2=O)cc1	10	6	4	0	-4	-5	nt
CCOc1cccc2sc(N(CCCN(C)C)C(=O)c3ccc(S(=O)(=O)N(C)c4ccccc4)cc3)nc12	-21	-6	9	0	-9	-10	nt
O=C([C@@H]1[C@@H](CO)[C@@H]2Cn3c(ccc(-c4ccncc4)c3=O)[C@@H]2N1CCC(F)(F)F)N1CCOCC1	4	nt	nt	0	nt	nt	nt
CC(=O)Nc1sc(C)c(C)c1C(=O)OCC(=O)Nc1ccccc1C(F)(F)F	5	nt	nt	0	nt	nt	nt
COc1ccccc1NC(=O)Cn1nnc(C(=O)NCc2cccs2)c1N	3	22*	-3	0	3	-15	-7
CC1(C)CC(=O)C2=C(C1)c1c(ccc3ccccc13)NC2c1ccco1 (stereo not given)	-17	-8	-5	nt	30	-12	nt
CCOc1ccc(CCNC(=O)Cn2c(-c3nonc3N)nc3ccccc32)cc1OCC	nt	24*	-26	nt	26	-2	-1
NS(=O)(=O)c1ccc(NC(=O)CCCCC(=O)Nc2ccc(S(N)(=O)=O)cc2)cc1	0	53*	12	0	-12	-10	7
O=C1CC(=C2c3ccccc3-c3ccccc32)C(=O)N1CCCCN1CCN(c2ccccc2)CC1	nt	33*	-9	nt	9	-4	3
COc1ccc(NC(=O)Cn2c(=O)oc3cc(S(=O)(=O)N4CCCC4)ccc32)cc1	0	2	-14	0	14	-15	nt
COc1ccc(Nc2nc(-c3ccccc3)nc3ccccc23)cc1	-40	-6	-50	0	50	-8	nt
O=C(Nc1nccs1)c1cn(-c2ccccc2)nc1-c1ccncc1	18	36*	-43	0	43	-10	1
CCN(CC)S(=O)(=O)c1ccc(/C=C/C(=O)OCC(=O)Nc2ccc(S(N)(=O)=O)cc2)cc1	2	116*	-6	0	6	-11	6
O=C(CSc1nc2ccc(Cl)cc2[nH]1)NC1CCCc2ccccc21 (stereo not given)	10	19*	14	0	-14	-12	5
COc1ccc(/C=N/NC(=O)c2ccoc2C)cc1COc1ccc(Cl)cc1	nt	-14	-42	nt	42	1	nt
CCOC(=O)c1nc(N)c(C(=O)OCC)[nH]1	nt	1	32	nt	-32	-5	nt
COc1ccc(N(CC(=O)Nc2ccc3c(c2)OCCO3)S(=O)(=O)c2c(C)noc2C)cc1	nt	37*	-1	nt	1	-1	3
